Measured values collected from several papers.
Each line is one published result; the experiments were not run side by side.
IDE: Insulin-degrading enzyme (IDE, Homo sapiens, UniProt P14735)
CSF1R: Macrophage colony-stimulating factor 1 receptor (CSF1R, Homo sapiens, UniProt P07333)
Tumor necrosis factor receptor superfamily member 9: Tumor necrosis factor receptor superfamily member 9 (Homo sapiens, UniProt Q07011)

`CCCCCCN(CC(=O)O)CC(=O)N[C@@H](Cc1c[nH]cn1)C(=O)OC` has an IC50 of 400 nM (IDE; enzyme activity; inhibitor; fluorescence).
With `CC(C)C[C@H](NC(=O)[C@H](Cc1ccccc1)NC(=O)[C@H](Cc1ccc(O)cc1)NC(=O)CNC(=O)[C@H](CCCNC(=N)N)NC(=O)[C@H](CO)NC(=O)[C@H](CCC(N)=O)NC(=O)[C@H](CO)NC(=O)[C@H](C)NC(=O)[C@H](Cc1ccccc1)NC(=O)[C@@H]1CCCN1C(=O)[C@H](CO)NC(=O)[C@H](CCC(N)=O)NC(=O)[C@H](Cc1ccccc1)NC(=O)[C@H](CCC(=O)O)NC(=O)[C@H](CCC(=O)O)NC(=O)[C@H](CC(=O)O)NC(=O)[C@@H](NC(=O)[C@H](CCCNC(=N)N)NC(=O)[C@@H](N)Cc1ccccc1)C(C)C)C(=O)N[C@@H](Cc1ccccc1)C(=O)N[C@@H](CCCNC(=N)N)C(=O)N1CCC[C@H]1C(=O)N[C@@H](CCCNC(=N)N)C(=O)N[C@@H](CC(N)=O)C(N)=O` the EC50 was 0.166 nM (Neuromedin-U receptor 2 (NMUR2, Homo sapiens, UniProt Q9GZQ4); inositol phosphate; agonist).
`Cc1cc(Nc2cc3ncccc3c(N[C@@H]3C[C@H]4CC[C@@H](C3)N4CCC#N)n2)n[nH]1` gave a Kd of 1100 nM (CSF1R; binding; competition with immobilised ligand).
`CCCC[C@@H]1NC(=O)[C@H](Cc2ccc(O)cc2)NC(=O)[C@@H]2CCCN2C(=O)[C@H](CC(=O)O)NC(=O)[C@H](C)NC(=O)[C@H](Cc2ccccc2)NC(=O)[C@@H]2CSCCC(=O)N3CN(CN(C3)C(=O)CCSC[C@@H](C(=O)N[C@@H](CNC(=O)CCc3cn(CC(=O)N[C@H]4CSCCC(=O)N5CN6CN(C5)C(=O)CCSC[C@H](NC(=O)[C@@H](CC(=O)O)NC(=O)[C@H](Cc5cccc7ccccc57)NC(=O)[C@@H]5CCCN5C4=O)C(=O)N[C@@H](CCSC)C(=O)N[C@@H](CCCCNC(=N)N)C(=O)N[C@@H](CC(=O)O)C(=O)N[C@@H](Cc4c[nH]c5ccccc45)C(=O)N[C@@H](CO)C(=O)N[C@@H]([C@@H](C)O)C(=O)N4CCC[C@H]4C(=O)N4C[C@H](O)C[C@H]4C(=O)N[C@@H](Cc4c[nH]c5ccccc45)C(=O)N[C@H](C(N)=O)CSCCC6=O)nn3)C(N)=O)NC1=O)C(=O)CCSC[C@H](NC(C)=O)C(=O)N[C@@H](CC(C)(C)C)C(=O)N1CCC[C@H]1C(=O)N[C@@H](CCC(=O)O)C(=O)N[C@H](C)C(=O)N1CCC[C@H]1C(=O)N[C@@H](Cc1ccc(O)cc1)C(=O)N2` gave a Kd of 3.5 nM (Tumor necrosis factor receptor superfamily member 9; binding; SPR).
`COC(=O)[C@H](Cc1c[nH]cn1)NC(=O)CN(CC(=O)O)Cc1ccc(F)cc1` gave an IC50 of 2500 nM (IDE; enzyme activity; inhibitor; fluorescence).
With `CNC(=O)c1cc2c(Oc3ccc(NC(=O)C4(C(=O)Nc5ccc(F)cc5)CC4)cc3)ccnc2cc1OC` the IC50 was 11 nM (CSF1R; enzyme activity; inhibitor; radiometric).
`CC#CC(=O)N1CC[C@@H](n2cc(-c3ccc(Oc4c(F)cccc4F)cc3)c3c(N)n[nH]c(=O)c32)C1` gave a Kd of over 3000 nM (Tyrosine-protein kinase JAK3 (JAK3, Homo sapiens, UniProt P52333); binding; competition with immobilised ligand).
`Cc1cc2nc3c(=O)[nH]c(=O)nc-3n(C[C@H](O)[C@H](O)[C@H](O)COP(=O)(O)OP(=O)(O)OC[C@H]3O[C@@H](n4cnc5c(N)ncnc54)[C@H](O)[C@@H]3O)c2cc1C` has a Kd of 159 nM (Heat shock protein beta-1 (HSPB1, Homo sapiens, UniProt P04792); binding; lysate).
With `c1cncc(-c2cccc(Nc3nccc(NC4CCCCC4)n3)c2)c1` the Kd was 590 nM (CSF1R; binding; competition with immobilised ligand).
For `CC(C)COC(=O)[C@H](Cc1cnc[nH]1)NC(=O)CN(CC(=O)O)Cc1ccccc1`, the IC50 was 600 nM (IDE; enzyme activity; inhibitor; fluorescence).
For `CCCC[C@@H]1NC(=O)[C@H](Cc2ccc(O)cc2)NC(=O)[C@@H]2CCCN2C(=O)[C@H](CC(=O)O)NC(=O)[C@H](C)NC(=O)[C@H](Cc2ccccc2)NC(=O)[C@@H]2CSCCC(=O)N3CN(CN(C3)C(=O)CCSC[C@@H](C(=O)N[C@@H](C)C(N)=O)NC1=O)C(=O)CCSC[C@H](NC(C)=O)C(=O)N[C@@H](CC(C)(C)C)C(=O)N1CCC[C@H]1C(=O)N[C@@H](CCCCNC(=O)CCc1cn(CC(=O)N[C@H]3CSCCC(=O)N4CN5CN(C4)C(=O)CCSC[C@H](NC(=O)[C@@H](CC(=O)O)NC(=O)[C@H](Cc4cccc6ccccc46)NC(=O)[C@@H]4CCCN4C3=O)C(=O)N[C@@H](CCSC)C(=O)N[C@@H](CCCCNC(=N)N)C(=O)N[C@@H](CC(=O)O)C(=O)N[C@@H](Cc3c[nH]c4ccccc34)C(=O)N[C@@H](CO)C(=O)N[C@@H]([C@@H](C)O)C(=O)N3CCC[C@H]3C(=O)N3C[C@H](O)C[C@H]3C(=O)N[C@@H](Cc3c[nH]c4ccccc34)C(=O)N[C@H](C(N)=O)CSCCC5=O)nn1)C(=O)N[C@H](C)C(=O)N1CCC[C@H]1C(=O)N[C@@H](Cc1ccc(O)cc1)C(=O)N2`, the Kd was 12 nM (Tumor necrosis factor receptor superfamily member 9; binding; SPR).
For `Cc1cnc(-c2ccc(-c3ccc(NC(=O)Nc4c(F)cc(F)cc4F)cc3F)c3c2C(=O)NC3)[nH]1`, the Kd was 1.3 nM (Serine/threonine-protein kinase 4 (STK4, Homo sapiens, UniProt Q13043); binding; competition with immobilised ligand).
